Bioassay records (PubChem)
A selection: hits, their analogues and other compounds. The true share with any hit is near 4.6%.
CHO parental Ca – ATP-evoked calcium signal inhibitors, parental CHO, primary screen, counter-screen for OX1R antagonist project, cell-based, fluorescence, Fluo-8 calcium dye; inhibition, % at 5.6 µM; parental CHO-K1, ATP-induced calcium, Fluo-8 fluorescence; hit rate 0.63% among 330,000;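 active = inhibition above that plate's mean sample inhibition plus 3 SD, cut at about 26% in these data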;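 note: 0% = ATP-challenged DMSO wells and 100% = DMSO wells without ATP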
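Test system: parental CHO cells; detection: calcium-sensitive Fluo-8 fluorescence; evaluation: percent inhibition of calcium signal; also added: ATP as calcium-mobilizing challenge; repeats: one well per compound; control set: ATP-challenged DMSO wells low, unchallenged DMSO wells high; compound: single nominal dose of 5.6 µM per compound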
OX1R antag-1 – antagonists of human orexin 1 receptor (OX1R); Orexin/Hypocretin receptor type 1 (Homo sapiens), O43613; OX1R-expressing cells, FRET antagonist read-out; inhibition, % at 6.6 µM; hit rate 1.8% among 330,000; in the data active = inhibition mostly above about 38%, no sharp cut-off; inactive = mostly below about 40%;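 note: 0% = agonist challenge alone and 100% = reference antagonist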
OX1R antag-2 – OX1R (HCRTR1) antagonists, primary screen, fluorescence, CHO/OX1R cells, Fluo-8 calcium, orexin A | Fluo-8 calcium fluorescence | hit rate 0.43% among 330,000 | AID 434989, 2010 | inhibition, % at 5 µM | Orexin/Hypocretin receptor type 1 (Homo sapiens), O43613;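 active = inhibition above its plate's threshold, mean inhibition of all tested compounds on the plate plus 3 SD, cut at about 37% in these data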;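 note: 0% = orexin A challenge wells and 100% = SB-334867-A antagonist wells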
GPR7 antag – GPR7 receptor antagonists, primary screen, cell-based, fluorescence, single concentration; Neuropeptides B/W receptor type 1 (Homo sapiens), P48145; GPR7-expressing cells, fluorescence antagonist assay; inhibition, % at 4.4 µM; hit rate 1.1% among 290,000; in the data active = inhibition above about 16%, passing the limit was not always enough;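 note: cells stimulated with the agonist NPW; 0% = agonist with vehicle and 100% = vehicle without agonist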
Target sequence (P48145 whole entry, looked up): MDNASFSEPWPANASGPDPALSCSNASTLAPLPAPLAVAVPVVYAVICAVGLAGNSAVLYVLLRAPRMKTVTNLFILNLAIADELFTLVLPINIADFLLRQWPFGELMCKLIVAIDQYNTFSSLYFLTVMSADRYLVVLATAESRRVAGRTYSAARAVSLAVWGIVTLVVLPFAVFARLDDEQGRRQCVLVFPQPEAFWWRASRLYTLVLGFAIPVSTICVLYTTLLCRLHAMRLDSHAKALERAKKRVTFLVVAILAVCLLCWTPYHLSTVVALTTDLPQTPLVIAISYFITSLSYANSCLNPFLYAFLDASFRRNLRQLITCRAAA
TAAR1 antagonist – human TAAR1 antagonists, primary screen, Fluo-8 calcium fluorescence, CHO RD-HGA16 cells. Trace amine-associated receptor 1 (Homo sapiens), Q96RJ0. hit rate 1.5% among 360,000. antagonist. AID 624466, 2012. inhibition, % at 3 µM;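 active = inhibition above a per-plate cutoff, the mean inhibition of test compounds on that plate plus 3 SD, cut at about 49% in these data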;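 note: 0% = DMSO plus EC80 beta-PEA response and 100% = DMSO alone without agonist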
Target sequence (Q96RJ0 whole entry, looked up): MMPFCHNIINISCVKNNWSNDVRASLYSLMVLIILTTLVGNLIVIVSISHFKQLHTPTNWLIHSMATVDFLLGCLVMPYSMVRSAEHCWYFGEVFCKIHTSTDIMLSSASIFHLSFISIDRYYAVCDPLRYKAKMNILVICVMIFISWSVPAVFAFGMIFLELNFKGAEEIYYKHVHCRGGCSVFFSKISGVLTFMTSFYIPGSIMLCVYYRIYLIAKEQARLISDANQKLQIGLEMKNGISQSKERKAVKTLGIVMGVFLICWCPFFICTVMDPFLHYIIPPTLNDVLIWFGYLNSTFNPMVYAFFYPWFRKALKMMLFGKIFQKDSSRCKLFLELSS
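test system = CHO RD-HGA16 cells bearing hTAAR1 | replication = singlicate | controls = DMSO-only wells and EC80 β-PEA-stimulated wells | reagent = EC80 β-phenethylamine stimulus | read-out basis = percent inhibition of PEA-evoked calcium signal, max/basal emission ratio | schedule = seeding 17-24 h prior, 75-min 37 °C, 30-min RT dye loading | signal = kinetic Fluo-8 calcium fluorescence measurement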
TAAR1 agonist – human TAAR1 agonists, primary screen, Fluo-8 calcium fluorescence, CHO RD-HGA16 cells | Trace amine-associated receptor 1 (Homo sapiens), Q96RJ0 | vehicle wells 0%, saturating PEA agonist 100% | activation, % at 3 µM | hit rate 0.99% among 360,000;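 active = activation above the mean activation of all test compounds in the run plus 3 SD, cut at about 38% in these data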
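Test system: RD-HGA16 (CHO) cells co-expressing Gα16 and hTAAR1 | Doses: Single dose, 3 µM | Schedule: 17-24 h seeding, 75 min 37 °C dye, 30 min RT | Evaluation: % activation from peak over basal fluorescence ratio, DMSO-to-PEA scaled | Technique: Kinetic Fluo-8 calcium fluorescence | Benchmarks: Low control DMSO, high control PEA (EC100)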
An asterisk follows results filed as active; . = no result given.

SMILES	CHO parental Ca	OX1R antag-1	OX1R antag-2	GPR7 antag	TAAR1 antagonist	TAAR1 agonist
O=C(O)CCC(=O)Nc1ccc(-n2ccc(C(F)(F)F)n2)cc1	-13.7	5.4	-5.0	-4.2	-2.8	1.8
COc1cc(OC)cc(C(=O)N2CCN(C(=O)c3cccs3)CC2)c1	-9.9	20.8	-16.1	-12.5	-6.4	4.1
CCCOc1ccc(N2C(=O)CC(N3CCN(c4ccccc4F)CC3)C2=O)cc1 (centres undefined)	-8.8	7.4	-28.7	-7.4	-28.9	-5.2
Cc1cccc(C(=O)Nc2ccc(C(=O)N/N=C/c3ccc(C)o3)cc2)c1	0.0	37.9	-21.1	-3.8	17.4	3.7
CCc1sc(C(=O)Nc2cc(S(=O)(=O)N3CCOCC3)ccc2OC)cc1C	-22.3	1.0	-21.1	.	-3.1	6.7
COc1cc(/C=C2\S/C(=N/S(=O)(=O)c3ccc(C)cc3)NC2=O)c([N+](=O)[O-])cc1OC	-4.8	39.2*	-13.4	-9.5	-9.3	6.4
Cc1c(Cl)cccc1NC(=O)C(=O)NNC(=O)c1ccccc1F	23.8*	17.8	4.3	6.4	-13.0	2.0
CCCCSc1ccc2nc(-c3ccc(C#N)cc3)cn2c1	1.0	22.2	-34.4	11.5	50.5*	19.4
Cc1cc(C)cc(Cn2c3ccc(NC(=O)NCCc4cccs4)cc3c(=O)n2C)c1	.	.	.	.	58.5*	41.9*
COc1ccc(CNS(=O)(=O)c2c(C(=O)N3CCCCC3)c(C)n(C)c2C)cc1	-9.5	7.0	-20.4	-7.0	-15.6	0.4
CCOC(=O)Cc1c(C)nc2c(-c3ccc(Cl)cc3)c[nH]n2c1=O	-13.6	11.4	-12.4	-0.4	4.1	-1.5
COc1ccc(CCNC(=O)CSc2ccc3ccccc3c2)cc1OC	-25.1	63.7*	-3.3	-7.1	6.1	0.1
CC1=C(C(=O)OCC(C)C)[C@]23C(=O)c4ccccc4[C@@]2(O1)OC(N)=C3C#N	-11.2	19.0	-19.0	17.4*	-0.1	6.8
CCn1ncc2c(OCc3ccc(C#N)cc3)cc(C)nc21	-29.5	7.3	-45.0	-10.3	-3.8	18.1
CCc1nc2ccc(C(=O)Nc3cccc(OCC(=O)N(C)C)c3)cn2c1N(C)Cc1ccc(OC)cc1	.	.	.	.	54.2*	10.5
NC(=O)c1cc([N+](=O)[O-])ccc1NCC1CCCCC1	-19.2	-2.2	-20.5	.	-15.3	37.6*
Cc1cccc(C(=O)N2c3ccccc3C(=O)OC2c2ccc3c(c2)OCO3)c1 (centres undefined)	5.9	17.1	-3.3	-10.0	-3.0	7.4
O=C(c1ccc(NC(=S)NCc2ccc(Cl)cc2)cc1)N1CCCCC1	-5.0	-6.9	-4.4	13.9	16.6	43.7*
CC(C)(C)S(=O)N1Cc2cc(C(=O)NCCCN3CCOCC3)nc(-c3cccc(-c4cc5ccccc5o4)c3)c2[C@@H]1CCO (some centres undefined)	.	.	.	.	55.3*	20.6
O=C(CNC(=O)c1ccccc1Br)N/N=C/c1cc(Br)ccc1O	-15.2	14.4	-32.9	-2.9	5.7	22.7
NC(=O)c1c(NC(=O)c2ccccc2F)sc2c1CCCC2	-12.5	73.7*	-16.9	2.6	-3.7	-1.3
Cc1ccc(C2=C(O)c3ccccc3C(=O)C2=O)cc1	-6.3	40.8*	-11.8	-25.4	4.5	0.0
COc1ccc2c(CC(=O)Nc3cccc(S(=O)(=O)N4CCOCC4)c3)coc2c1	-9.7	22.3	0.2	-2.0	1.1	2.9
Cc1cc(C)n2nc(N)c(N=Nc3cccc(Cl)c3)c2n1	-2.6	50.7*	-16.6	-4.4	4.8	4.9
CS(=O)(=O)c1ccc2nc(NC(=O)c3cccc(NS(=O)(=O)c4ccc(F)c(F)c4)c3)sc2c1	-3.8	35.4	2.6	9.1	51.9*	6.2
SMILES	CHO parental Ca	OX1R antag-1	OX1R antag-2	GPR7 antag	TAAR1 antagonist	TAAR1 agonist
C=CCc1cc(Cl)ccc1OCCN1CC(C)OC(C)C1 (centres undefined)	-24.3	21.8	-23.2	-6.3	-17.6	10.1
CCCCCNC(=O)c1ccc2c(=O)[nH]c3c(C(=O)NCC4CCCO4)sc(=S)n3c2c1 (centres undefined)	1.9	79.3*	-26.7	-2.2	-8.4	13.1
Cc1ccc(CN2CCSc3sccc3C2=O)cc1	-9.5	15.2	-19.8	-7.9	4.3	2.5
COc1cccc2sc(NNC(=O)COc3ccccc3)nc12	-12.2	33.3	-13.2	-0.1	-23.1	4.8
FC(F)(F)c1nnc(N2CCN(c3ccc(Cl)cc3)CC2)s1	-11.8	5.6	-5.0	7.7	-3.9	1.1
Cc1cc(Br)cc2c(C(=O)Nc3c(C)n(C)n(-c4ccccc4)c3=O)cc(-c3cccs3)nc12	-22.1	21.9	-20.8	-2.3	13.8	3.3
Cc1[nH]c(=O)[nH]c(=O)c1S(=O)(=O)N1CCCC(C(=O)NCc2ccccc2Cl)C1 (centres undefined)	-14.2	16.7	-8.5	-4.0	-9.2	5.5
COc1c(OC)c(O)c2c(=O)c(O)c(-c3ccccc3)oc2c1OC	-30.4	56.8*	7.8	-0.4	0.5	7.3
N=c1c(C(=O)NCC2CCCO2)cc2c(=O)n3ccccc3nc2n1Cc1ccco1 (centres undefined)	-10.0	57.1*	-10.3	-6.6	3.6	-0.3
CCCNC(=O)c1cc2c(c(-c3cccc(-c4cc5ccccc5o4)c3)n1)[C@H](CCO)N(C(=O)NC(C)C)C2	.	.	.	.	50.1*	5.0
CCOC(=O)c1ccc(NC(=O)c2ccc(C)c(S(=O)(=O)N3CCOCC3)c2)cc1	10.8	40.4	4.8	23.0	80.4*	25.4
NC(=O)NOCc1ccc(Cl)cc1Cl	-11.2	8.2	7.6	-5.0	-18.1	0.3
C=C(C(=O)c1ccccc1)C(c1ccccc1)C(C)C(=O)c1ccccc1 (centres undefined)	41.5*	16.0	-22.5	-16.0	0.0	0.6
CC(C)C(C)(C#N)NC(=O)CSc1nc(C2CCCCC2)n(-c2ccccc2)n1 (centres undefined)	-16.9	7.9	-26.1	-6.2	-20.9	3.9
C/C(=N\Nc1ccc([N+](=O)[O-])cc1)c1ccc(O)cc1	-0.8	32.0	11.2	2.4	54.9*	19.4
COc1cc(CO)ccc1OCc1nnnn1-c1ccc(C)cc1	4.6	17.5	-9.1	-1.1	13.9	1.2
CCOc1cc(S(=O)(=O)N2CCN(CC)CC2)ccc1Cl	-20.1	10.8	-12.8	-8.8	7.8	1.3
COc1ccc(NC(=O)CSc2nncn2C)c([N+](=O)[O-])c1	-8.6	38.4*	2.9	-3.0	-3.3	1.8
O=C(NCc1cccc(Cl)c1)c1cccc2c(-c3cccnc3)coc12	.	.	.	.	55.3*	6.1
COc1cc(/C=C/C(=O)N2CCCc3ccccc32)cc(OC)c1OC	-18.6	28.9	-12.3	-12.3	52.3*	10.1
O=C1Nc2cccc3c2N(CCC3)C2=C1CCC2	.	.	.	.	-5.7	2.0
Cc1ccccc1CSc1nnc(C)c(=O)[nH]1	0.3	17.1	-7.8	17.4*	-41.1	6.3
